# Source: article PMC6126370 (Investigational new drugs, 2017)
# Tests used:
# [1] = test system: human liver microsomal fractions; assay: In vitro metabolism in liver microsomes or S9 fractions; assay type: in vitro ADME
# Outline: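 Test compound at 1 and 10 μM was incubated with human liver microsomes or S9 fraction (0.5 mg protein/mL) with 1 mM NADPH and 3.3 mM […] in 100 mM phosphate, pH 7.4, at 37 °C with shaking. For O-methylation, 0.1 mM S-adenosyl methionine was added. Aliquots were processed like plasma and analysed by LC/MS.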
# [2] = test system: Bcl-6-dependent diffuse large B-cell lymphoma (DLBCL), hepatocellular carcinoma (HCC), and breast cancer cell lines; conditions: preclinical studies, through induction of apoptosis; cited from earlier work
# [3] = test system: patients with advanced solid tumors; conditions: human, in vivo
# [4] = Clinical pharmacokinetics of PU-H71 in plasma and urine; assay type: in vivo, human; conditions: for Urinary excretion: 1-h i.v. infusion
# Outline: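 Patients with refractory solid tumors received the test compound (10–470 mg/m2) as a 1-h i.v. infusion. Heparinised blood was drawn on cycle 1 day 1 pre-infusion, 30 min after start, 5 min before end, and 1.5–24 h after start. Plasma was stored at −70 °C. Urine was collected every void on day 1. Plasma was acetonitrile-precipitated with deuterated internal standard and run on HPLC/MS against a control-plasma standard curve. Cmax/Tmax were taken by inspection and AUC by trapezoidal rule.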
# [5] = test system: mouse xenografts of triple negative breast cancer, lymphoma, myeloma, pancreatic, and hepatocellular carcinoma; conditions: preclinical mouse xenografts; cited from earlier work
# refractory solid tumors = assay: Clinical response by RECIST 1.1; assay type: in vivo, human
# Outline: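 Adults (≥18 y) with solid tumors refractory to or lacking standard therapy received the test compound i.v. over 1 h on days 1 and 8 of 21-day cycles. Doses were 10–470 mg/m2/day, escalated by modified accelerated titration and then 3+3. Response was assessed by RECIST criteria in evaluable patients.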
# [6] = PU-H71 metabolites in patient plasma; assay type: in vivo, human; conditions: aliquot of patient plasma, Fig. 5a
# [7] = 14 patients evaluable of 17 enrolled
compound,measurement,setting,value
"CC(C)NCCCn1c(Sc2cc3c(cc2I)OCO3)nc2c(N)ncnc21 [PU-H71, 6-amino-8-[(6-iodo-1,3-benzodioxol-5-yl)thio]-N-(1-methylethyl)-9H–purine-9-propanamine]",phase 1 reactions,"[1]; NADPH, 37 °C","S-oxidation, N-dealkylation, de-iodination, and O-demethylation"
same,most active phase 1 reaction,[1]; forms catechol 501,O-demethylation
same,cytotoxicity,[2],high cytotoxicity
same,dose level of first grade ≥ 2 toxicity,[3],DL 6
same,dependency of T1/2 to dose level,[4]; 10 to 470 mg/m^2,no dependency to dose level
same,fraction of total AUC (± SD) during the infusion,[4]; all dose levels,19.6% ± 11.3%
same,Urinary excretion,"[4]; dose level 1 (10 mg/m^2), day 1, 1 patient",5.5%
same,Urinary excretion,"[4]; dose level 4 (60 mg/m^2), day 1, 1 patient",8.8%
same,Urinary excretion,"[4]; dose level 5 (80 mg/m^2), day 1, mean ± SD of 2 patients",6.7 ± 1.3%
same,Urinary excretion,"[4]; dose level 6 (110 mg/m^2), day 1, mean ± SD of 3 patients",6.7 ±4.6%
same,Urinary excretion,"[4]; dose level 7 (150 mg/m^2), day 1, 1 patient",8.1%
same,Urinary excretion,"[4]; dose level 8 (200 mg/m^2), day 1, mean ± SD of 2 patients",6.0 ± 4.2%
same,Urinary excretion,"[4]; dose level 9 (266 mg/m^2), day 1, 1 patient",5.4%
same,Urinary excretion,"[4]; dose level 10 (354 mg/m^2), day 1, mean ± SD of 3 patients",8.6 ± 4.6%
same,Urinary excretion,"[4]; dose level 11 (470 mg/m^2), day 1, 1 patient",5.7%
same,Tmax,"[4]; human, plasma, intravenous",≤ 1 h
same,half-life,"[4]; human, plasma, intravenous",2.7 to 19.8 h
same,half-life,"[4]; human, plasma, iv",8.4 ± 3.6 h
same,AUC(0-inf),"[4]; human, plasma, iv, 10 mg/m^2",0.517 µM·h
same,AUC(0-t),"[4]; human, plasma, iv, 10 mg/m^2",0.45 µM·h
same,Cmax,"[4]; human, plasma, iv, 10 mg/m^2",0.2 µM
same,clearance,"[4]; human, plasma, iv, 10 mg/m^2",17.2 mL/min/kg
same,half-life,"[4]; human, plasma, iv, 10 mg/m^2",2.7 h
same,AUC(0-inf),"[4]; human, plasma, iv, 20 mg/m^2",1.67 µM·h
same,AUC(0-t),"[4]; human, plasma, iv, 20 mg/m^2",1.23 µM·h
same,Cmax,"[4]; human, plasma, iv, 20 mg/m^2",0.3 µM
same,clearance,"[4]; human, plasma, iv, 20 mg/m^2",10.5 mL/min/kg
same,half-life,"[4]; human, plasma, iv, 20 mg/m^2",10.5 h
same,half-life,"[4]; human, plasma, iv, 40 mg/m^2",9.2 h
same,AUC(0-inf),"[4]; human, plasma, iv, 60 mg/m^2",5.02 µM·h
same,AUC(0-t),"[4]; human, plasma, iv, 60 mg/m^2",4.55 µM·h
same,Cmax,"[4]; human, plasma, iv, 60 mg/m^2",1.3 µM
same,clearance,"[4]; human, plasma, iv, 60 mg/m^2",10.5 mL/min/kg
same,half-life,"[4]; human, plasma, iv, 60 mg/m^2",6.1 h
same,AUC(0-inf),"[4]; human, plasma, iv, 80 mg/m^2",16.8 µM·h
same,AUC(0-t),"[4]; human, plasma, iv, 80 mg/m^2",15 µM·h
same,Cmax,"[4]; human, plasma, iv, 80 mg/m^2",5.7 ± 0.1 µM
same,clearance,"[4]; human, plasma, iv, 80 mg/m^2",4.17 mL/min/kg
same,half-life,"[4]; human, plasma, iv, 80 mg/m^2",6.7 ± 0.1 h
same,AUC(0-inf),"[4]; human, plasma, iv, 110 mg/m^2",22.9 µM·h
same,AUC(0-t),"[4]; human, plasma, iv, 110 mg/m^2",19.8 µM·h
same,Cmax,"[4]; human, plasma, iv, 110 mg/m^2",7.3 ± 2.4 µM
same,clearance,"[4]; human, plasma, iv, 110 mg/m^2",4.67 mL/min/kg
same,half-life,"[4]; human, plasma, iv, 110 mg/m^2",7.6 ± 0.2 h
same,AUC(0-inf),"[4]; human, plasma, iv, 150 mg/m^2",29.5 µM·h
same,AUC(0-t),"[4]; human, plasma, iv, 150 mg/m^2",25.6 µM·h
same,Cmax,"[4]; human, plasma, iv, 150 mg/m^2",8.7 µM
same,clearance,"[4]; human, plasma, iv, 150 mg/m^2",4.5 mL/min/kg
same,half-life,"[4]; human, plasma, iv, 150 mg/m^2",7.2 h
same,AUC(0-inf),"[4]; human, plasma, iv, 200 mg/m^2",41.3 µM·h
same,AUC(0-t),"[4]; human, plasma, iv, 200 mg/m^2",34.8 µM·h
same,Cmax,"[4]; human, plasma, iv, 200 mg/m^2",8 ± 4.5 µM
same,clearance,"[4]; human, plasma, iv, 200 mg/m^2",4.33 mL/min/kg
same,half-life,"[4]; human, plasma, iv, 200 mg/m^2",7.1 ± 0.5 h
same,AUC(0-inf),"[4]; human, plasma, iv, 266 mg/m^2",90.8 µM·h
same,AUC(0-t),"[4]; human, plasma, iv, 266 mg/m^2",59.9 µM·h
same,Cmax,"[4]; human, plasma, iv, 266 mg/m^2",7.8 µM
same,clearance,"[4]; human, plasma, iv, 266 mg/m^2",2.5 mL/min/kg
same,half-life,"[4]; human, plasma, iv, 266 mg/m^2",10.2 h
same,AUC(0-inf),"[4]; human, plasma, iv, 354 mg/m^2",180 µM·h
same,AUC(0-t),"[4]; human, plasma, iv, 354 mg/m^2",114 µM·h
same,Cmax,"[4]; human, plasma, iv, 354 mg/m^2",17.3 ± 8.5 µM
same,clearance,"[4]; human, plasma, iv, 354 mg/m^2",2.17 mL/min/kg
same,half-life,"[4]; human, plasma, iv, 354 mg/m^2",11.5 ± 7.3 h
same,AUC(0-inf),"[4]; human, plasma, iv, 470 mg/m^2",203 µM·h
same,AUC(0-t),"[4]; human, plasma, iv, 470 mg/m^2",143 µM·h
same,Cmax,"[4]; human, plasma, iv, 470 mg/m^2",33.7 µM
same,clearance,"[4]; human, plasma, iv, 470 mg/m^2",2 mL/min/kg
same,half-life,"[4]; human, plasma, iv, 470 mg/m^2",10.8 h
same,given dose (± SD) recovered as free drug in urine,"[4]; total urine collected in 24 h, average for all dose levels",6.7 ± 3.0%
same,growth inhibitory effects in xenografts,[5],potent and lasting growth inhibitory effects
same,progressive disease within the first 2 cycles,refractory solid tumors; 14 evaluable patients,Eight of the evaluable patients progressed early
same,patients with best response of stable disease,refractory solid tumors; [7],35%
same,patients with best response of stable disease for >2 cycles (number),refractory solid tumors; [7],6
"NCCCn1c(Sc2cc3c(cc2I)OCO3)nc2c(N)ncnc21 [compound 471, de-isopropyl PU-H71]",peak in representative ion mass tracing,[6],observed
